A selection: hits, their analogues and other compounds. The true share with any hit is near 2.5%.
MsrA inh – bovine MsrA enzyme inhibitors, primary screen, biochemical, absorbance, HTS; 0.75% of 360,000 active; purified bovine MsrA, absorbance read-out; Methionine sulfoxide reductase A (Bos taurus); inhibition, % at 15.5 µM;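 also: 0% = vehicle wells with enzyme and 100% = reference inhibitor wells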
GalR3 antag – GalR3 antagonists in HEK293 cells, primary screen, cell-based, fluorescence readout. Galanin receptor type 3 (Homo sapiens), O60755. HEK293 GalR3-CNG cAMP membrane potential fluorescence; galR3 body fused to GalR1 C-terminus. inhibition, % at 3 µM. 0.44% of 360,000 active;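 active = inhibition above the screen-wide average plus 3 SD, cut at about 13% in these data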;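 also: forskolin and galanin both at EC90 stimulate the cells; cAMP rise reported by CNG channel membrane potential dye signal; 0% = forskolin plus galanin with DMSO and 100% = forskolin alone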
Target sequence (O60755 1-299 limits assumed): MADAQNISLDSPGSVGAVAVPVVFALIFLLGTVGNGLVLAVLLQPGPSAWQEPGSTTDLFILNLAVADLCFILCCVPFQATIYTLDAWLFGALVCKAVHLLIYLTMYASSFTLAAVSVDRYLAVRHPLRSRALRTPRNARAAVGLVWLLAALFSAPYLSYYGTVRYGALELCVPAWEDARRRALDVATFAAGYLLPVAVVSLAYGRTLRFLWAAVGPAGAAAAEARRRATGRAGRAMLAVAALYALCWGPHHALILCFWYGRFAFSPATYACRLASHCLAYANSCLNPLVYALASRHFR
NR2E3 ag-1 – inhibitors of NR2E3-RetCOR corepressor binding, primary screen, NR2E3 agonist project, biochemical, TR-FRET, GST-NR2E3, biotin-RetCOR. Photoreceptor-specific nuclear receptor (Homo sapiens), Q9Y5X4. 1536-well. inhibition of corepressor binding, % at 4.78 µM. 0.12% of 320,000 active. AID 2300, 2010;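 active = percent inhibition above the cutoff of mean plus 3 SD of all tested compounds, set per screening campaign, cut at about 20% in these data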;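 also: 0% = DMSO wells and 100% = biotin wells as full block of FRET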
Target sequence (Q9Y5X4 whole entry, looked up): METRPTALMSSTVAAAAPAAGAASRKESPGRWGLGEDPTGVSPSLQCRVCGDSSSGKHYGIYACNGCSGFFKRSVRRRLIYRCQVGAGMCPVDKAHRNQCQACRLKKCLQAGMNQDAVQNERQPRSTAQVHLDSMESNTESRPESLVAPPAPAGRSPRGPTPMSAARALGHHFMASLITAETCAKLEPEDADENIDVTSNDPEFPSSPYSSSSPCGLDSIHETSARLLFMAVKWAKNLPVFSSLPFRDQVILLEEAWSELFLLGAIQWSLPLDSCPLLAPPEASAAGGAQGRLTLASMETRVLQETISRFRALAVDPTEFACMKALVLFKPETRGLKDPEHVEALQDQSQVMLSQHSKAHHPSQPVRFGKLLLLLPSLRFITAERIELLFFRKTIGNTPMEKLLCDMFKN
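Test system – NR2E3–RetCOR corepressor complex · Quantity – NR2E3 fusion 1.35 nM · Buffer or medium – Tris pH 7.5 · Incubation – Compound–protein incubation for 5 h at 4 °C · Technique – TR-FRET, Eu(K)-anti-GST donor, streptavidin-D2 acceptor, ex 340, em 617/671 nm · Evaluation – percent inhibition of 671/617 nm emission ratio versus biotin and DMSO controls · Plate – 1536-well format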
NadD block – inhibitors of S. aureus NadD, primary screen, biochemical, colorimetric, uHTS. Nicotinate-nucleotide adenylyltransferase NadD (Staphylococcus aureus N315). 0.78% of 360,000 active. purified NadD enzyme, colorimetric absorbance read-out. inhibition, % at 20 µM; in the data active = inhibition above about 26%
NR2E3 ag-2 – NR2E3 agonists in two-hybrid cells, primary screen, cell-based, luminescence, CHO-S, Gal4-NCOR/VP16-NR2E3; Photoreceptor-specific nuclear receptor (Homo sapiens), Q9Y5X4; luciferase; AID 602229, 2012; inhibition of corepressor binding, % at 3.98 µM; 0.35% of 360,000 active;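 active = inhibition above the mean of all tested compounds plus 3 SD, cut at about 70% in these data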;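 also: 0% = DMSO with NR2E3 transfected cells and 100% = cells lacking NR2E3 construct; higher means lower luciferase signal from less NR2E3 corepressor binding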
bovine MsrA act – bovine MsrA enzyme activators, primary screen, biochemical, absorbance, HTS; Methionine sulfoxide reductase A (Bos taurus); purified bovine MsrA, absorbance read-out; activation, % at 10.6 µM; 0.3% of 360,000 active; in the data active = activation above about 7.5%;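 also: 0% = vehicle and 100% = reference activator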
MsrA inh confirm – bovine MsrA inhibitors, retest, confirmation, biochemical, absorbance, HTS; shares compounds with MsrA inh; purified bovine MsrA, absorbance read-out; inhibition, % at 15.5 µM; 41% of 2,300 active;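 also: coupled to thioredoxin reductase with NADPH and selenocystamine and DMSO as substrate; 0% = vehicle only and 100% = full effect of reference inhibitor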
* hit, by the source's call; . = not tested or not shown. Rule as the data show it, unless noted: active = inhibition above about 4.5%; inactive = the rest.

SMILES	MsrA inh	GalR3 antag	NR2E3 ag-1	NadD block	NR2E3 ag-2	bovine MsrA act	MsrA inh confirm
COc1ccccc1OCC(=O)NN=C(Cc1ccccc1)Cc1ccccc1	-0.1	-5.8	1.0	-4.5	-57.9	-6.2	.
Cc1cc(C)c[n+](-c2[nH]c(=O)sc2/C=N/N=C(\N)[S-])c1	5.4*	0.4	5.3	-3.4	-29.2	-6.2	5.5*
O=C(N/N=C/c1c[nH]c2ccccc12)c1[nH]c2ccc(Br)cc2c1-c1ccccc1	5.1*	-0.8	.	23.1	23.6	-7.8	3.8
CN1C(=O)C2C=CC1C1C(=O)N(c3ccccc3)C(=O)C21 (stereo not given)	0.8	-0.2	1.1	-4.4	-87.8	-0.7	.
O=C(Nc1nc(SCc2ccc(F)cc2)ns1)c1ccco1	2.4	-2.8	1.9	-3.0	-125.5	-1.6	.
COc1ccc(-c2oc3ccc(-c4ccc5c(c4)OCO5)cc3c2C#CC2(O)CCCCC2)cc1	5.2*	-0.8	7.8	11.1	-8.4	-4.2	3.0
CCOc1ccc(N(C)S(=O)(=O)c2cc(-c3cc(C)no3)ccc2CC)cc1	14.8*	-3.3	1.0	1.9	-9.5	-2.3	15.3*
CSc1cccc(NS(=O)(=O)c2ccc(F)cc2)c1	-0.2	-7.8	8.8	-7.1	2.0	-0.9	.
CC(=O)N1CCN(S(=O)(=O)c2cccc(C(=O)Nc3ccc(OC(F)F)cc3)c2)CC1	0.2	-9.1	-0.4	-6.4	-2.6	-8.6	.
CCOc1cc(/C=N/NC(=O)C(=O)N/N=C/c2ccc(O)c(OCC)c2)ccc1O	5.5*	-10.7	2.9	4.9	13.6	-4.0	4.1
CSc1ccc(-c2nc(CSCC(=O)NCCCN3CCOCC3)c(C)o2)cc1	1.7	-2.3	-0.5	-4.2	46.3	5.0	.
O=c1[nH]c(-[n+]2ccccc2)c(/C=N/N=C(\[O-])c2ccccc2)s1	5.0*	-3.2	-2.4	-7.0	-60.4	-7.2	5.2*
O=C(O)c1ccc(/C=C(\c2nc3ccccc3[nH]2)c2nc3ccccc3s2)cc1	5.4*	-4.2	0.8	3.4	-22.2	-10.5	5.3*
O=C(CN1C(=O)/C(=C\c2cccc(Br)c2)Oc2ccccc21)NCC1CCCO1 (stereo not given)	3.4	-5.6	0.0	-12.3	-18.8	-4.6	.
Fc1ccccc1CNC(=S)NC1CCCCC1	-1.1	-3.1	.	-1.0	1.6	-0.7	.
COc1cc(/C=N/N=C2/NC(=O)C(CC(=O)O)S2)ccc1OCc1ccc(Cl)cc1 (stereo not given)	5.3*	-0.8	-3.9	17.3	-126.0	-6.6	6.0*
COc1ccc(N2CCN(C(=O)c3ccc(NS(=O)(=O)c4cccc(F)c4)cc3)CC2)cc1	-0.1	-6.7	-1.6	-5.7	18.5	-0.9	.
Cc1ccc(/C=C2\SC(N3CCCCC3)=NC2=O)cc1	5.0*	-8.9	-0.3	5.4	-58.2	-4.4	4.8*
Oc1oc(-c2ccccc2)nc1C=NCc1ccncc1	5.9*	-1.9	0.2	4.8	-10.9	-1.3	4.5
Cc1ccc(NC(=O)C2CCCO2)cc1[N+](=O)[O-] (stereo not given)	39.4*	2.6	-0.1	-4.4	-4.6	-4.2	8.4*
Cc1cc(C)cc(C(=O)/C=C2\NC(=O)CS2)c1	5.3*	-5.6	0.9	0.4	16.5	-14.9	5.3*
COc1cc2cc(C(=O)N/N=C/c3ccc(F)cc3)[nH]c2cc1OC	4.8*	-1.8	0.4	1.5	-30.4	-4.0	6.0*
COC(=O)CN(c1nc(C)c(Br)c(OC)n1)S(=O)(=O)c1ccccc1	13.3*	-4.3	1.9	-13.5	10.8	-3.3	11.9*
COc1ccc(NC(=O)c2ccc(-c3ccc(F)cc3)o2)cc1OC	0.6	-2.1	.	-6.8	2.5	-3.4	.
Nc1nc(N)c2sc3nc(C(F)(F)F)cc(C(F)(F)F)c3c2n1	7.5*	3.1	-3.3	-9.9	8.8	-2.7	1.3
SMILES	MsrA inh	GalR3 antag	NR2E3 ag-1	NadD block	NR2E3 ag-2	bovine MsrA act	MsrA inh confirm
Cc1cc(C)c2nc(C(F)(F)F)nc(N3CC(C)OC(C)C3)c2c1 (stereo not given)	14.3*	-3.4	0.2	1.3	-39.5	-2.4	20.9*
CCC1=NN2C(=N)/C(=C\c3cccn3-c3ccc(Cl)cc3)C(=O)N=C2S1	0.2	-5.7	-1.1	14.1	-21.5	-2.2	.
CC(=O)C1=C(O)C(=O)N(CCCn2ccnc2)C1c1ccc(Cl)cc1 (stereo not given)	0.7	-7.8	1.2	-4.9	8.0	-3.8	.
CCOc1ccc(N(C)S(=O)(=O)c2cc(-c3cc(C)no3)ccc2C)cc1	11.9*	-12.1	-5.2	-1.8	-27.4	-3.1	11.2*
COc1cc(-c2c(C#N)c(N)nc3[nH]c(=S)[nH]c(=O)c23)ccc1O	5.0*	-9.7	-0.8	-5.2	9.2	-0.5	3.9
Cc1ccc(C2C(C#N)=C(N)Oc3cc(N)ccc32)cc1 (stereo not given)	-0.2	1.1	0.2	2.0	-23.9	-3.5	.
Cc1ccc(N(CCC#N)C(=O)COC(=O)c2cc(C)no2)cc1	1.2	-5.6	-1.5	-1.8	-6.5	-5.9	.
O=C(N/N=C/c1ccccc1Br)c1cccc(S(=O)(=O)N2CCOCC2)c1	0.7	-2.8	4.2	14.1	8.4	-1.0	.
Cc1ccc(-c2noc(Cn3nc(C(=O)O)c4ccccc4c3=O)n2)cc1	1.1	-7.9	-2.0	-11.5	-44.5	-2.7	.
CS(=O)(=O)Nc1ccc(C2=NN(C(=O)c3ccccc3)C(c3cccs3)C2)cc1 (stereo not given)	4.8*	-6.0	-2.9	-2.0	22.9	-11.2	1.5
Cn1cnnc1SCc1ccc(C(=O)N/N=C/c2cccs2)cc1	4.7*	-1.7	-0.4	-10.3	6.4	-6.5	1.3
COC(=O)/C(=C/c1c[nH]c2ccccc12)NC(C)=O	3.7	-5.9	1.9	-3.1	-12.7	-5.5	.
CC(=O)c1sc(NC(=O)CS(=O)(=O)c2ccccc2)nc1-c1ccccc1	2.8	-4.7	4.8	-0.1	-59.0	-2.5	.
COc1ccc(-c2cc(C(F)(F)F)n3nc(C(=O)O)nc3n2)cc1	5.1*	-2.0	-3.8	-7.5	-5.2	-4.8	4.1
COc1cc(/C=N/NC(=O)c2ccc(CSc3nncn3C)cc2)cc(OC)c1O	5.0*	-4.6	-1.7	-2.7	3.4	-9.9	3.6
Cn1c(=O)c2c(nc(N/N=C/c3cccs3)n2C)n(C)c1=O	4.9*	3.8	-3.6	-7.0	-38.2	-2.8	5.7*
